# Measured values published in ChEMBL document CHEMBL1135602 (J Med Chem, 2002).
# Values joined by “and” are separate entries in the source; they are usually repeats but may differ in a detail not shown here. Equal entries are not always repeated.
# Test system: BC
# Experiment: Cytotoxicity against human breast cancer cells.
# Assay type: functional, cell-based
# Settings: not given
row,SMILES,IC50 [nM]
1,COc1ccc(CCCc2nc(N)nc(N)c2-c2cccc(Cl)c2)cc1,> 500000
2,Nc1ncc(Cc2ccc(OCCCOc3cc(Cl)c(Cl)cc3Cl)cc2)c(N)n1,> 50000

# Biological target: Bifunctional dihydrofolate reductase-thymidylate synthase (Plasmodium falciparum K1) (UniProt P13922)
# Sequence (P13922 whole entry, looked up): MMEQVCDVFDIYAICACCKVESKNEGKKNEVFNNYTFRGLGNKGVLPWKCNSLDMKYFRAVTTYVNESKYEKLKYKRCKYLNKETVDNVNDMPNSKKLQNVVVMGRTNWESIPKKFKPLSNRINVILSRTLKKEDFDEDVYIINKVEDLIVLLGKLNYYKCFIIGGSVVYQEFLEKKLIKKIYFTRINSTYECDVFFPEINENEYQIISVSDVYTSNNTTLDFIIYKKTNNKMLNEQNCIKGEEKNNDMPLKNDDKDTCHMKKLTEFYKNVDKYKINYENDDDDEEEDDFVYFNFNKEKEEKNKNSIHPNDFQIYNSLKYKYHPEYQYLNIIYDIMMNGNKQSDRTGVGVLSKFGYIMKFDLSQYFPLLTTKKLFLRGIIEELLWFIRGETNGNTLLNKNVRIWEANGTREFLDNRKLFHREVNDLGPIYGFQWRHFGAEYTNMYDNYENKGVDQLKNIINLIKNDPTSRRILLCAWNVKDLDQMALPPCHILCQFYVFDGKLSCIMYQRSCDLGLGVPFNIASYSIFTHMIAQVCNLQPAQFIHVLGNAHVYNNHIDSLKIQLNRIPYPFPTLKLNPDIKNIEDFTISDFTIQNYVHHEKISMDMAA
# Experiment: Inhibition of S108N mutant dihydrofolate reductase (DHFR)relative to Tmp
# Settings: not given
# Procedure, shortened: (§1)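 Assayed at 25 °C in 50 mM TES pH 7.0, 75 mM β-mercaptoethanol, 1 mg/mL BSA, with 100 µM H2folate and 100 µM NADPH. A340 was followed. Ki was derived from IC50 = Ki(1+[S]/Km), assuming competitive inhibition.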
row,SMILES,Relative activity
1,Nc1ncc(Cc2ccc(OCCCOc3cc(Cl)c(Cl)cc3Cl)cc2)c(N)n1,0.2

# Biological target: Bifunctional dihydrofolate reductase-thymidylate synthase (Plasmodium falciparum K1) (UniProt P13922)
# Experiment: Inhibition of Plasmodium falciparum wild-type dihydrofolate reductase (DHFR) relative to Pyrimethamine.
# Settings: not given
row,SMILES,Relative activity
1,COc1ccc(CCCc2nc(N)nc(N)c2-c2cccc(Cl)c2)cc1,3.7

# Biological target: Bifunctional dihydrofolate reductase-thymidylate synthase (Plasmodium falciparum K1) (UniProt P13922)
# Experiment: Inhibition of the wild-type dihydrofolate reductase (DHFR) relative to Tmp
# Settings: not given
# Procedure, shortened: as §1
row,SMILES,Relative activity
1,Nc1ncc(Cc2ccc(OCCCOc3cc(Cl)c(Cl)cc3Cl)cc2)c(N)n1,0.09

# Biological target: Bifunctional dihydrofolate reductase-thymidylate synthase (Plasmodium falciparum K1, UniProt P13922)
# Sequence (P13922 whole entry): as the sequence (P13922 whole entry, looked up) above
# Experiment: Inhibition of the C59R+S108N mutant of dihydrofolate reductase (DHFR)
# Settings: not given
# Procedure, shortened: (§2)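 Assay at 25 °C: 50 mM TES pH 7.0, 75 mM β-mercaptoethanol, 1 mg/mL BSA, 100 µM H2folate and 100 µM NADPH. NADPH oxidation followed at 340 nm. Ki derived from IC50 as Ki(1+[S]/Km), assuming competitive inhibition.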
row,SMILES,Ki [nM]
1,COc1ccc(CCCc2nc(N)nc(N)c2-c2cccc(Cl)c2)cc1,6
2,Nc1ncc(Cc2ccc(OCCCOc3cc(Cl)c(Cl)cc3Cl)cc2)c(N)n1,39.1

# Biological target: Bifunctional dihydrofolate reductase-thymidylate synthase (Plasmodium falciparum K1, UniProt P13922, S108N)
# Sequence (P13922 whole entry, looked up, stated change not applied): as the sequence (P13922 whole entry, looked up) above
# Experiment: Inhibition of the S108N mutant of dihydrofolate reductase (DHFR)
# Settings: not given
# Procedure, shortened: as §2
row,SMILES,Ki [nM]
1,COc1ccc(CCCc2nc(N)nc(N)c2-c2cccc(Cl)c2)cc1,4
2,Nc1ncc(Cc2ccc(OCCCOc3cc(Cl)c(Cl)cc3Cl)cc2)c(N)n1,23.5

# Biological target: Bifunctional dihydrofolate reductase-thymidylate synthase (Plasmodium falciparum K1) (UniProt P13922)
# Experiment: Inhibition of the C59R+S108N mutant of dihydrofolate reductase (DHFR)relative to Tmp
# Settings: not given
# Procedure, shortened: as §1
row,SMILES,Relative activity
1,Nc1ncc(Cc2ccc(OCCCOc3cc(Cl)c(Cl)cc3Cl)cc2)c(N)n1,0.2

# Biological target: T1, Dihydrofolate reductase (Homo sapiens, UniProt P00374)
# T1 sequence (P00374 whole entry): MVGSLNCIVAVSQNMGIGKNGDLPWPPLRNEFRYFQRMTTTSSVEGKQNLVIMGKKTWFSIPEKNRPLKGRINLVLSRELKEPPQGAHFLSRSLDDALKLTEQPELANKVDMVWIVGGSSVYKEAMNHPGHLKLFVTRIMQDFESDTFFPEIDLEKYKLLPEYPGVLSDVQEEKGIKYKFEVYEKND
# Experiment: Cytotoxicity by selective inhibition against human dihydrofolate reductase (DHFR).
# Settings: not given
row,SMILES,Ki [nM]
1,COc1ccc(CCCc2nc(N)nc(N)c2-c2cccc(Cl)c2)cc1,> 5000

# Test system: KB
# Experiment: Cytotoxicity against human epidermoid carcinoma KB cell.
# Assay type: functional, cell-based
# Settings: not given
row,SMILES,IC50 [nM]
1,COc1ccc(CCCc2nc(N)nc(N)c2-c2cccc(Cl)c2)cc1,15000
2,Nc1ncc(Cc2ccc(OCCCOc3cc(Cl)c(Cl)cc3Cl)cc2)c(N)n1,> 50000

# Test system: Plasmodium falciparum
# Experiment: In vitro antiplasmodial activity (IC50) against Plasmodium falciparum wtTM4/8.2
# Assay type: functional, organism-based
# Settings: not given
row,SMILES,IC50 [nM]
1,COc1ccc(CCCc2nc(N)nc(N)c2-c2cccc(Cl)c2)cc1,400
2,Nc1ncc(Cc2ccc(OCCCOc3cc(Cl)c(Cl)cc3Cl)cc2)c(N)n1,3000

# Test system: Vero
# Experiment: Cytotoxicity by the selective inhibition against African green monkey kidney […] (vero cells).
# Assay type: functional, cell-based
# Settings: Chlorocebus sabaeus
row,SMILES,IC50 [nM]
1,COc1ccc(CCCc2nc(N)nc(N)c2-c2cccc(Cl)c2)cc1,3000
2,Nc1ncc(Cc2ccc(OCCCOc3cc(Cl)c(Cl)cc3Cl)cc2)c(N)n1,45000

# Test system: Bifunctional dihydrofolate reductase-thymidylate synthase (Plasmodium falciparum K1), P13922 [UNDEFINED MUTATION]
# Sequence (P13922 whole entry, looked up, stated change not applied): as the sequence (P13922 whole entry, looked up) above
# Experiment: Ratio of Inhibition of the S108N mutant of dihydrofolate reductase (DHFR) to inhibition of wild type dihydrofolate reductase.
# Settings: not given
row,SMILES,Ratio
1,COc1ccc(CCCc2nc(N)nc(N)c2-c2cccc(Cl)c2)cc1,1.8
2,Nc1ncc(Cc2ccc(OCCCOc3cc(Cl)c(Cl)cc3Cl)cc2)c(N)n1,26.1

# Test system: Plasmodium falciparum
# Experiment: IC50 ratio against Plasmodium falciparum K1CB1/TM4
# Assay type: functional
# Settings: not given
row,SMILES,Ratio
1,COc1ccc(CCCc2nc(N)nc(N)c2-c2cccc(Cl)c2)cc1,6.8
2,Nc1ncc(Cc2ccc(OCCCOc3cc(Cl)c(Cl)cc3Cl)cc2)c(N)n1,1.2

# Test system: not listed separately
# Experiment: Safety ratio is cytotoxicity to vero cells/IC50 K1
# Assay type: toxicity, cell-based
# Settings: monkey
# Procedure, shortened: (§3)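 Ratio of the cytotoxicity IC50 (vero, KB or BC cells, Skehan protocol) to the antiplasmodial IC50 against K1CB1 (C59R+S108N DHFR). […] Label was added at 24 h and cultures ran a further 18-24 h. Final DMSO was 0.1%.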
row,SMILES,selectivity ratio
1,Nc1ncc(Cc2ccc(OCCCOc3cc(Cl)c(Cl)cc3Cl)cc2)c(N)n1,13

# Test system: Plasmodium falciparum
# Experiment: Safety ratio as cytotoxicity in vero cells relative to IC50 TM4
# Assay type: functional
# Settings: not given
row,SMILES,Safety ratio
1,Nc1ncc(Cc2ccc(OCCCOc3cc(Cl)c(Cl)cc3Cl)cc2)c(N)n1,15 and >17

# Test system: Bifunctional dihydrofolate reductase-thymidylate synthase (Plasmodium falciparum K1), P13922 [UNDEFINED MUTATION]
# Experiment: Ratio of Inhibition of the C59R+S108N mutant of dihydrofolate reductase (DHFR) to inhibition of wild type dihydrofolate reductase.
# Settings: not given
row,SMILES,Ratio
1,COc1ccc(CCCc2nc(N)nc(N)c2-c2cccc(Cl)c2)cc1,2.7
2,Nc1ncc(Cc2ccc(OCCCOc3cc(Cl)c(Cl)cc3Cl)cc2)c(N)n1,43.4

# Test system: not listed separately
# Experiment: Safety ratio is cytotoxicity to vero cells/IC50 k1.
# Assay type: toxicity, cell-based
# Settings: monkey, read-out: Safety ratio
# Procedure, shortened: as §3
row,SMILES,selectivity ratio
1,Nc1ncc(Cc2ccc(OCCCOc3cc(Cl)c(Cl)cc3Cl)cc2)c(N)n1,13
